Test results as given in ChEMBL document CHEMBL1131139, “Synthesis and antibacterial activity of ketolides (6-O-methyl-3-oxoerythromycin derivatives): a new class of antibacterials highly potent against macrolide-resistant and -susceptible respiratory pathogens” (1998).
In brackets after ≈: the same amount, converted by molar mass.

Legend:
Assay type in all cases: functional
[1] = test system: Haemophilus; experiment: In vitro inhibitory activity against Haemophilus AmpS (43)
[2] = test system: Mus musculus; experiment: In Vivo evaluation for its effective dose against Haemophilus influenzae (351GR1)
Outline: (§1)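 Male Charles River CD1 mice, 20-22 g, 10 per dose group, infected intraperitoneally with 0.5 mL diluted overnight broth culture (physiological buffer or 5% hog mucine) at 10-100 times the minimal lethal dose. Compound suspended in carboxymethylcellulose, 0.5 mL given orally immediately and 4 h postinfection. Survival followed 8-10 days; ED50 (unitary dose protecting 50% from death) by Litchfield-Wilcoxon probit method.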

[3] = test system: Haemophilus; experiment: In vitro inhibitory activity against Haemophilus AmpR (37)
[4] = test system: Mus musculus; experiment: In Vivo evaluation for its effective dose against Haemophilus influenzae (351RD7 AmpR beta (+)); outline: as §1
[5] = test system: Mus musculus; experiment: In Vivo evaluation for its effective dose against Haemophilus influenzae (351TO19 AmpR beta (-)); outline: as §1
[6] = test system: Streptococcus pyogenes; experiment: In vitro inhibitory activity against Streptococcus pyogenes (02A1UC1)
Outline: (§2)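 Two-fold agar dilution on Mueller-Hinton agar (pH 7.4). Inoculum from overnight plate cultures suspended in Mueller-Hinton broth, adjusted to 10^9 CFU/mL, diluted 1:200 and spotted by multipoint inoculator at about 10^4 CFU/spot. Plates incubated 37 °C for 20 h. MIC taken as lowest concentration with no visible growth.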

[7] = test system: Streptococcus pneumoniae; experiment: In vitro inhibitory activity against Streptococcus pneumoniae (EryRi 030SJ5i); outline: as §2
[8] = test system: Staphylococcus aureus; experiment: In vitro inhibitory activity against Staphylococcus aureus (EryRi 011GO25i); outline: as §2
[9] = test system: Haemophilus influenzae; experiment: In vitro inhibitory activity against Haemophilus influenzae (351CB12); outline: as §2
[10] = test system: Streptococcus pneumoniae; experiment: In vitro inhibitory activity against Streptococcus pneumoniae (032UC1); outline: as §2
[11] = test system: Staphylococcus aureus; experiment: In vitro inhibitory activity against Staphylococcus aureus (EryRc 011CB20); outline: as §2
[12] = test system: Staphylococcus aureus; experiment: In vitro inhibitory activity against Staphylococcus aureus (011UC4); outline: as §2
[13] = test system: Streptococcus pneumoniae; experiment: In vitro inhibitory activity against Streptococcus pneumoniae (EryRc 030SJ1); outline: as §2
[14] = test system: Haemophilus influenzae; experiment: In vitro inhibitory activity against Haemophilus influenzae (351HT3); outline: as §2
[15] = test system: Escherichia coli; experiment: In vitro inhibitory activity against Escherichia coli (250 UC5); outline: as §2
[16] = test system: Staphylococcus epidermidis; experiment: In vitro inhibitory activity against Staphylococcus epidermidis (EryRi 012GO11i); outline: as §2
[17] = test system: Staphylococcus sp.; experiment: In vitro inhibitory activity against Staphylococci EryRc (23)
[18] = test system: Mus musculus; experiment: In Vivo evaluation for its effective dose against Streptococcus pneumoniae (030Cr29 EryRc); outline: as §1
[19] = In vitro inhibitory activity against Pneumococci PenR (65)
[20] = test system: Staphylococcus sp.; experiment: In vitro inhibitory activity against Staphylococci EryRi (65)
[21] = test system: Enterococcus; experiment: In vitro inhibitory activity against enterococci EryRi (19)
[22] = test system: Mus musculus; experiment: In Vivo evaluation for its effective dose against Streptococcus pneumoniae (030SJ1 EryRc); outline: as §1
[23] = test system: Mus musculus; experiment: In Vivo evaluation for its effective dose against Staphylococcus aureus (011UC4).; outline: as §1
[24] = test system: Mus musculus; experiment: In Vivo evaluation for its effective dose against Streptococcus pneumoniae (030RO1 EryRi); outline: as §1
[25] = test system: Mus musculus; experiment: In Vivo evaluation for its effective dose against Streptococcus pneumoniae (030SJ6 EryRc); outline: as §1
[26] = test system: Streptococcus sp.; experiment: In vitro inhibitory activity against Streptococci EryRi (98)
[27] = test system: Mus musculus; experiment: In Vivo evaluation for its effective dose against Staphylococcus aureus (011GO25 EryRi.; outline: as §1
[28] = In vitro inhibitory activity against Pneumococci EryRc (34)
[29] = test system: Enterococcus; experiment: In vitro inhibitory activity against enterococci EryRc (13)
[30] = test system: Mus musculus; experiment: In Vivo evaluation for its effective dose against Streptococcus pneumoniae (030MV2 EryRc); outline: as §1
[31] = test system: Mus musculus; experiment: In Vivo evaluation for its effective dose against Streptococcus pneumoniae (032UC1); outline: as §1
[32] = test system: Mus musculus; experiment: In Vivo evaluation for its effective dose against Streptococcus pyogenes (02A1UC1); outline: as §1
[33] = test system: Streptococcus sp.; experiment: In vitro inhibitory activity against Streptococci EryR (27)

## CC1(C)S[C@@H]2[C@H](NC(=O)[C@H](N)c3ccccc3)C(=O)N2[C@H]1C(=O)O [AMPICILLIN]
[1]
  MIC50: 0.3 µg/mL (≈ 0.859 µM)
  MIC90: 0.6 µg/mL (≈ 1.72 µM)
[2]
  ED50: 5.5 mg/kg
[3]
  MIC50: 1.2 µg/mL (≈ 3.43 µM)
  MIC90: 1 µg/mL (≈ 2.86 µM)
[4]
  ED50: > 600 mg/kg
[5]
  ED50: 39 mg/kg

## CC[C@H]1OC(=O)[C@H](C)C(=O)[C@H](C)[C@@H](O[C@@H]2O[C@H](C)C[C@H](N(C)C)[C@H]2O)[C@](C)(OC)C[C@@H](C)/C(=N\O)[C@H](C)[C@@H](O)[C@]1(C)O
[6]
  MIC: 0.15 µg/mL (≈ 0.249 µM)
[7]
  MIC: 40 µg/mL (≈ 66.4 µM)
[8]
  MIC: 1.2 µg/mL (≈ 1.99 µM)
[9]
  MIC: 1.2 µg/mL (≈ 1.99 µM)
[10]
  MIC: 0.08 µg/mL (≈ 0.133 µM)
[11]
  MIC: 40 µg/mL (≈ 66.4 µM)
[12]
  MIC: 0.3 µg/mL (≈ 0.498 µM)
[13]
  MIC: 40 µg/mL (≈ 66.4 µM)
[14]
  MIC: 20 µg/mL (≈ 33.2 µM)
[15]
  MIC: 40 µg/mL (≈ 66.4 µM)
[16]
  MIC: 0.6 µg/mL (≈ 0.995 µM)

## CC[C@H]1OC(=O)[C@H](C)C(=O)[C@H](C)[C@@H](O[C@@H]2O[C@H](C)C[C@H](N(C)C)[C@H]2O)[C@](C)(OC)C[C@@H](C)C(=O)[C@H](C)[C@H]2N(CCCCc3ccccc3)C(=O)O[C@]12C
[6]
  MIC: 0.02 µg/mL (≈ 0.0268 µM)
[7]
  MIC: 0.3 µg/mL (≈ 0.403 µM)
[8]
  MIC: 0.15 µg/mL (≈ 0.201 µM)
[9]
  MIC: 2.5 µg/mL (≈ 3.36 µM)
[10]
  MIC: 0.02 µg/mL (≈ 0.0268 µM)
[11]
  MIC: 40 µg/mL (≈ 53.7 µM)
[12]
  MIC: 0.08 µg/mL (≈ 0.107 µM)
[13]
  MIC: 0.15 µg/mL (≈ 0.201 µM)
[14]
  MIC: 1.2 µg/mL (≈ 1.61 µM)
[15]
  MIC: 40 µg/mL (≈ 53.7 µM)
[16]
  MIC: 0.04 µg/mL (≈ 0.0537 µM)

## CC[C@H]1OC(=O)[C@H](C)[C@@H](O[C@H]2C[C@@](C)(OC)[C@@H](O)[C@H](C)O2)[C@H](C)[C@@H](O[C@@H]2O[C@H](C)C[C@H](N(C)C)[C@H]2O)[C@](C)(O)C[C@@H](C)C(=O)[C@H](C)[C@@H](O)[C@]1(C)O [ERYTHROMYCIN]
[17]
  MIC50: 40 µg/mL (≈ 54.5 µM)
  MIC90: 40 µg/mL (≈ 54.5 µM)
[18]
  ED50: > 100 mg/kg
[6]
  MIC: 0.08 µg/mL (≈ 0.109 µM)
[1]
  MIC50: 1.2 µg/mL (≈ 1.64 µM)
  MIC90: 5 µg/mL (≈ 6.81 µM)
[19]
  MIC50: 0.6 µg/mL (≈ 0.818 µM)
  MIC90: 40 µg/mL (≈ 54.5 µM)
[20]
  MIC50: 40 µg/mL (≈ 54.5 µM)
  MIC90: 40 µg/mL (≈ 54.5 µM)
[21]
  MIC50: 2.5 µg/mL (≈ 3.41 µM)
  MIC90: 10 µg/mL (≈ 13.6 µM)
[22]
  ED50: > 100 mg/kg
[23]
  ED50: 57 mg/kg
[7]
  MIC: 40 µg/mL (≈ 54.5 µM)
[8]
  MIC: 40 µg/mL (≈ 54.5 µM)
[9]
  MIC: 2.5 µg/mL (≈ 3.41 µM)
[24]
  ED50: > 100 mg/kg
[25]
  ED50: > 100 mg/kg
[10]
  MIC: 0.08 µg/mL (≈ 0.109 µM)
[2]
  ED50: 346 mg/kg
[26]
  MIC50: 20 µg/mL (≈ 27.3 µM)
  MIC90: 40 µg/mL (≈ 54.5 µM)
[27]
  ED50: > 100 mg/kg
[28]
  MIC50: 40 µg/mL (≈ 54.5 µM)
  MIC90: 40 µg/mL (≈ 54.5 µM)
[29]
  MIC50: 40 µg/mL (≈ 54.5 µM)
  MIC90: 40 µg/mL (≈ 54.5 µM)
[11]
  MIC: 40 µg/mL (≈ 54.5 µM)
[3]
  MIC50: 1.2 µg/mL (≈ 1.64 µM)
  MIC90: 10 µg/mL (≈ 13.6 µM)
[4]
  ED50: 326 mg/kg
[12]
  MIC: 0.3 µg/mL (≈ 0.409 µM)
[13]
  MIC: 40 µg/mL (≈ 54.5 µM)
[30]
  ED50: > 100 mg/kg
[14]
  MIC: 2.5 µg/mL (≈ 3.41 µM)
[5]
  ED50: 442 mg/kg
[31]
  ED50: 18.3 mg/kg
[32]
  ED50: 300 mg/kg
[15]
  MIC: 40 µg/mL (≈ 54.5 µM)
[33]
  MIC50: 5 µg/mL (≈ 6.81 µM)
  MIC90: 40 µg/mL (≈ 54.5 µM)
[16]
  MIC: 40 µg/mL (≈ 54.5 µM)

## CC[C@H]1OC(=O)[C@H](C)C(=O)[C@H](C)[C@@H](O[C@@H]2O[C@H](C)C[C@H](N(C)C)[C@H]2O)[C@](C)(OC)C[C@@H](C)C(=O)[C@H](C)[C@H]2N(N)C(=O)O[C@]12C
[6]
  MIC: 0.15 µg/mL (≈ 0.239 µM)
[7]
  MIC: 40 µg/mL (≈ 63.7 µM)
[8]
  MIC: 1.2 µg/mL (≈ 1.91 µM)
[9]
  MIC: 10 µg/mL (≈ 15.9 µM)
[10]
  MIC: 0.08 µg/mL (≈ 0.127 µM)
[11]
  MIC: 40 µg/mL (≈ 63.7 µM)
[12]
  MIC: 1.2 µg/mL (≈ 1.91 µM)
[13]
  MIC: 40 µg/mL (≈ 63.7 µM)
[14]
  MIC: 10 µg/mL (≈ 15.9 µM)
[15]
  MIC: 40 µg/mL (≈ 63.7 µM)
[16]
  MIC: 1.2 µg/mL (≈ 1.91 µM)

## CC[C@H]1OC(=O)[C@H](C)C(=O)[C@H](C)[C@@H](O[C@@H]2O[C@H](C)C[C@H](N(C)C)[C@H]2O)[C@](C)(OC)C[C@@H](C)C(=O)[C@H](C)[C@H]2N(CCCNc3ccccc3)C(=O)O[C@]12C
[6]
  MIC: 0.04 µg/mL (≈ 0.0536 µM)
[7]
  MIC: 0.6 µg/mL (≈ 0.804 µM)
[8]
  MIC: 0.6 µg/mL (≈ 0.804 µM)
[9]
  MIC: 1.2 µg/mL (≈ 1.61 µM)
[10]
  MIC: 0.02 µg/mL (≈ 0.0268 µM)
[11]
  MIC: 40 µg/mL (≈ 53.6 µM)
[12]
  MIC: 0.08 µg/mL (≈ 0.107 µM)
[13]
  MIC: 40 µg/mL (≈ 53.6 µM)
[14]
  MIC: 2.5 µg/mL (≈ 3.35 µM)
[15]
  MIC: 40 µg/mL (≈ 53.6 µM)
[16]
  MIC: 0.3 µg/mL (≈ 0.402 µM)
